# From PubChem BioAssay
# Compounds with a hit are over-represented: about 1.5% of the library has one in this group of screens.
# 697 NFkB inh = lowers PMA/ionomycin-induced NF-kB signal in 697 B cells | 697 B-cell NF-kB luciferase reporter, 16 h | inhibition, % at 4 µM | hit rate 0.33% among 330,000; in the data active means inhibition above about 35%
# Jurkat NFkB inh = inhibitors of the PMA/ionomycin-induced NF-kB reporter in Jurkat cells; PMA/ionomycin-induced NF-kB luciferase reporter, luminescence; inhibition, % at 4 µM; hit rate 0.53% among 330,000; AID 435003; in the data active means inhibition above about 50%
# NR2E3 ag-1 = human photoreceptor-specific nuclear receptor agonism; Q9Y5X4; CHO-S Gal4-NCOR/VP16-NR2E3 two-hybrid, luciferase; inhibition of corepressor binding, % at 3.98 µM; hit rate 0.35% among 360,000;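 active means inhibition above the mean of all tested compounds plus 3 SD, cut at about 70% in these data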;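 further: 0% = DMSO with NR2E3 transfected cells and 100% = cells lacking NR2E3 construct; higher means lower luciferase signal from less NR2E3 corepressor binding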
# GalR3 antagonist = antagonists of human GalR3. inhibition, % at 3 µM. HEK293 GalR3-CNG cAMP membrane potential fluorescence; galR3 body fused to GalR1 C-terminus. hit rate 0.44% among 360,000. O60755;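 active means inhibition above the screen-wide average plus 3 SD, cut at about 13% in these data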;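 further: forskolin and galanin both at EC90 stimulate the cells; cAMP rise reported by CNG channel membrane potential dye signal; 0% = forskolin plus galanin with DMSO and 100% = forskolin alone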
# JMJD2C inh = human JMJD2C demethylase inhibition | GST-JMJD2C(1-420) H3K9me3 demethylation, DELFIA europium | Q9H3R0 | inhibition, % at 2.35 µM | hit rate 0.069% among 330,000;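 active means more than half of a compound's replicate wells show inhibition beyond 50%, single wells judged on their own value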;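 further: signal counts dimethyl H3K9 product captured on neutravidin plate; 0% = median of DMSO wells and 100% = 0.3 times that DMSO median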
# Target sequence (Q9H3R0 1-420 limits assumed): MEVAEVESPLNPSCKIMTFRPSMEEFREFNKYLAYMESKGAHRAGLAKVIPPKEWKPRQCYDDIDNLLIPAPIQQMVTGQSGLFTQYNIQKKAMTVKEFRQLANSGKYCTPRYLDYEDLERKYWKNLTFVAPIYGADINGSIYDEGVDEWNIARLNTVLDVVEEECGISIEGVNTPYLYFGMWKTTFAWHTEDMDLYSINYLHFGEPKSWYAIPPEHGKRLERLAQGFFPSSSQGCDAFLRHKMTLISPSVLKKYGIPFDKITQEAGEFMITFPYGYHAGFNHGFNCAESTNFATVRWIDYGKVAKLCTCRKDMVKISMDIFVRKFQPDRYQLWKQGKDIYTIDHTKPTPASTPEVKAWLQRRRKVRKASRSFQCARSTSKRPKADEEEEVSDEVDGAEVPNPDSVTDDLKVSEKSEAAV
# NR2E3 ag-2 = NR2E3 (human) agonism; GST-NR2E3/biotin-RetCOR TR-FRET, 1536-well; inhibition of corepressor binding, % at 4.78 µM; hit rate 0.12% among 320,000; AID 2300;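 active means percent inhibition above the cutoff of mean plus 3 SD of all tested compounds, set per screening campaign, cut at about 20% in these data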;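 further: 0% = DMSO wells and 100% = biotin wells as full block of FRET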
#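 Format: 1536-well format; test system: GST-NR2E3 and biotin-RetCOR proteins; read-out basis: percent inhibition of TR-FRET ratio; timing: 5 h incubation at 4 °C; detection: time-resolved FRET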
# NR2E3 ag confirm = confirmation of human NR2E3 agonists | hit rate 51% among 2,300 | inhibition, % at 3.98 µM | CHO-S mammalian two-hybrid NR2E3-NCOR, luciferase luminescence | shares compounds with NR2E3 ag-1;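 active means average inhibition above a cutoff equal to the mean inhibition of all tested compounds plus one SD, cut at about 70% in these data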;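 further: 0% = DMSO in NR2E3 cells and 100% = DMSO in cells lacking NR2E3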
# VP16 counter = counter-screen for NR2E3 agonists: GAL4-VP16 reporter inhibitors; shares compounds with NR2E3 ag-1; CHO-S GAL4-VP16 luciferase reporter, luminescence; inhibition, % at 3.98 µM; hit rate 29% among 2,300; AID 624379;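 active means mean inhibition above a cutoff equal to the average over all tested compounds plus one standard deviation, cut at about 70% in these data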;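 further: luciferase from a UAS reporter driven by GAL4-VP16 transactivation; 0% = DMSO with VP16-transfected cells and 100% = DMSO with cells lacking VP16; higher means less reporter light so more repression of VP16 activity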
# GalR3 antag conf = confirmation of human galanin receptor 3 antagonists; shares compounds with GalR3 antagonist; HEK293 GalR3 CNG cAMP biosensor, membrane potential fluorescence; galR3 fused to GalR1 carboxy tail; challenged with forskolin and galanin at EC90; inhibition, % at 3 µM; hit rate 59% among 1,600; AID 652245;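 active means inhibition above the primary screen's cutoff, the mean inhibition of all screened compounds plus 3 SD, cut at about 13% in these data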;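 further: 0% = forskolin plus galanin and 100% = forskolin alone with DMSO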
# CNG parental = acts as nonspecific agonist in parental HEK-CNG cells. shares compounds with GalR3 antagonist. HEK293-CNG parental cells, cAMP membrane potential fluorescence; normalised: DMSO wells 0%, forskolin wells 100%. activation, % at 3 µM. hit rate 10% among 1,600; in the data active means activation above about 1.3%
# * hit, by the source's call; · = not tested or not shown.
SMILES,697 NFkB inh,Jurkat NFkB inh,NR2E3 ag-1,GalR3 antagonist,JMJD2C inh,NR2E3 ag-2,NR2E3 ag confirm,VP16 counter,GalR3 antag conf,CNG parental
COc1cc(CCCN2C(=S)NC[C@H]2Cc2ccc(O)cc2)cc(OC)c1OC,4.6,11.8,-5.1,-6.5,-2.8,1.8,·,·,·,·
COc1ccc(C(O)c2nc(-c3ccncc3)cs2)cc1 (configuration not stated),·,·,63.5,-5.1,·,·,67.5,66.1,·,·
COc1ccc(C(=O)NCc2nnc(SCC(=O)Nc3nc4ccccc4s3)o2)cc1OC,0.4,-14.3,-10.7,1.7,3.6,-6.1,·,·,·,·
CCN(CC)c1ccc2cc(C(C)=O)c(=O)oc2c1,0.0,1.8,5.0,-5.2,9.7,-3.1,·,·,·,·
Cc1cccc(C(=O)OCC(=O)NCCNC(=O)COC(=O)c2cccc(C)c2C)c1C,17.9,6.2,3.5,0.1,2.8,-5.9,·,·,·,·
CC(=O)c1c(C)[nH]c(C(=O)COc2cc(C)ccc2C(C)C)c1C,-7.6,35.5,85.2*,72.8*,-3.5,-1.3,91.3*,78.8*,112.8*,-0.1
O=C(Cc1ccc(Cl)cc1Cl)Nc1ccncc1Cl,-4.9,18.1,98.0*,45.0*,4.4,0.6,87.1*,78.2*,66.6*,0.8
Cc1ccc(-n2ncc3c2CCCC3NC(=O)c2ocnc2C)cc1C (configuration not stated),27.4,45.4,100.9*,100.8*,-1.7,1.6,90.4*,79.9*,113.3*,-0.4
Cc1cccc(NC(=O)/C(=C\c2cccs2)NC(=O)c2ccccc2)c1,-17.8,-23.2,56.4,·,-7.9,-0.2,5.9,-9.6,·,·
Cc1sc2ncnc(NCc3cccs3)c2c1C,-25.2,42.1,78.4*,54.7*,2.9,2.9,96.1*,80.7*,58.0*,0.0
CC1CCC2C(=O)N(c3ccc(Cc4ccncc4)cc3)C(=O)C2C1 (configuration not stated),-18.3,7.7,48.8,91.0*,-13.9,-2.1,76.6*,63.8,109.2*,-0.5
O=C1c2cccc3cccc(c23)C(=O)N1Cc1cccnc1,-7.6,-14.8,-2.1,-1.7,-0.2,2.8,·,·,·,·
CNc1nc(NCc2ccc(C)cc2C)c2sccc2n1,·,·,50.2,-9.7,·,·,27.7,28.4,·,·
FC(F)(F)c1cnc(NNC(=S)Nc2ccccc2Cl)c(Cl)c1,-28.3,-3.0,52.5,55.0*,-3.2,6.4,65.6,65.9,4.4,0.5
CC(C)/C=N/Nc1nc(-c2ccc(Br)cc2)cs1,-59.2,-27.8,-16.6,-5.0,-5.7,-1.4,·,·,·,·
CC(C)C[C@H](NC(=O)C1CCCC1)C(=O)N1CCC[C@H]1C(=O)NCc1ccccc1,·,·,·,-6.8,·,·,·,·,·,·
COc1ccc(CC(=O)Nc2ccncc2Cl)cc1,-17.7,23.9,92.4*,63.1*,0.7,-1.8,87.4*,70.7*,48.6*,-0.4
COc1ccc(CC2(CO)CCN(CC3=Cc4cc(Cl)ccc4OC3)CC2)cc1,-16.5,34.9,69.2,69.6*,-8.7,0.2,96.0*,73.8*,75.7*,2.2*
Cc1nnsc1C(=O)NC1CCCc2c1cnn2-c1ccc(F)cc1F (configuration not stated),21.3,49.2,95.8*,104.7*,18.2,1.2,71.2*,64.0,102.8*,-0.4
O=c1[nH]c2c(s1)C(c1ccco1)C1C3CCC(C3)C1S2 (configuration not stated),-19.1,22.4,-14.7,-1.7,3.7,7.2,·,·,·,·
